For one test, the target named is T1, GABA transporter 4 (Mus musculus, UniProt P31650).
T1 sequence (P31650 whole entry): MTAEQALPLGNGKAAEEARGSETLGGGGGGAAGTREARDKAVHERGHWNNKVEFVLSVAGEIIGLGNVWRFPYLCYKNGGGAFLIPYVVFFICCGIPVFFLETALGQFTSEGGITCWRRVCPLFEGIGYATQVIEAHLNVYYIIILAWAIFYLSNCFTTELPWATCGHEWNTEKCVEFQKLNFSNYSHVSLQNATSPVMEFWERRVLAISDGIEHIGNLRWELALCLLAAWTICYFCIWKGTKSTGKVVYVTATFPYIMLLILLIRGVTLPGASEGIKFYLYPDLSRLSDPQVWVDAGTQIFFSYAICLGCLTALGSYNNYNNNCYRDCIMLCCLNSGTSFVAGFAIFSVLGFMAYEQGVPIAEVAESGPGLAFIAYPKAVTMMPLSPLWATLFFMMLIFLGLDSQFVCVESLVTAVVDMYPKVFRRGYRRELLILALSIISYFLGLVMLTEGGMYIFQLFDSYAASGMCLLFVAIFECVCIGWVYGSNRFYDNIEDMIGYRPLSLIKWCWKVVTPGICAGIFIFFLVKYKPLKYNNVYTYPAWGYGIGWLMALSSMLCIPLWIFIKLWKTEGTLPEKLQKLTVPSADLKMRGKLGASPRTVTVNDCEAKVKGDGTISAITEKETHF
The test is described as follows: Inhibition of [3H]GABA uptake at mouse GAT4 expressed in HEK293 cells after 3 mins by scintillation counting analysis. Type of test: cell-based. The procedure, abridged: (§1)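 Uptake measured in primary mouse cortical astrocyte or neuron cultures, or in cells stably overexpressing the respective recombinant mGAT. Cells were incubated at 37 °C in phosphate-buffered saline with [3H]GABA (1 μCi/mL), 1 μM GABA and increasing inhibitor concentrations. After 3 min, uptake was stopped by automated washing. Cells were solubilized in scintillant, radioactivity was counted, and inhibition curves were analyzed.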

The target in the next test is T2, GABA transporter 2 (Mus musculus, UniProt P31651).
T2 sequence (P31651 whole entry): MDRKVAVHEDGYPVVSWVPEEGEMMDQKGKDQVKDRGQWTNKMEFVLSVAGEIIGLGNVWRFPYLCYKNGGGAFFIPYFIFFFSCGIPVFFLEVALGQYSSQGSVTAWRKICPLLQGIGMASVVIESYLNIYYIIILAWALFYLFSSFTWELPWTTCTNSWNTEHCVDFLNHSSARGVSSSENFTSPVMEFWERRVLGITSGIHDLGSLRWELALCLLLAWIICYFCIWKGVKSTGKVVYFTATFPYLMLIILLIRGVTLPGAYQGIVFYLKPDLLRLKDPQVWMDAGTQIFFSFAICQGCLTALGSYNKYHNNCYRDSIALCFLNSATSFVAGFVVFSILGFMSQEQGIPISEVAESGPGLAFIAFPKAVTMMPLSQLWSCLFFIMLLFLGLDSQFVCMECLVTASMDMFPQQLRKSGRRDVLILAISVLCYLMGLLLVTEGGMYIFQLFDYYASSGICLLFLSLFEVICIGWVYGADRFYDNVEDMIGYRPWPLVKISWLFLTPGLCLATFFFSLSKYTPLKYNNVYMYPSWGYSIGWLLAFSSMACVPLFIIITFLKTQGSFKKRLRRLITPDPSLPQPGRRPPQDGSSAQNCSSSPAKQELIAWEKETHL
The test is described as follows: Inhibition of [3H]GABA uptake at mouse GAT2 expressed in HEK293 cells after 3 mins by scintillation counting analysis. It counts as cell-based. In a few lines:
as §1

For another test, the target named is T3, GABA transporter 3 (Mus musculus, UniProt P31649).
T3 sequence (P31649 whole entry): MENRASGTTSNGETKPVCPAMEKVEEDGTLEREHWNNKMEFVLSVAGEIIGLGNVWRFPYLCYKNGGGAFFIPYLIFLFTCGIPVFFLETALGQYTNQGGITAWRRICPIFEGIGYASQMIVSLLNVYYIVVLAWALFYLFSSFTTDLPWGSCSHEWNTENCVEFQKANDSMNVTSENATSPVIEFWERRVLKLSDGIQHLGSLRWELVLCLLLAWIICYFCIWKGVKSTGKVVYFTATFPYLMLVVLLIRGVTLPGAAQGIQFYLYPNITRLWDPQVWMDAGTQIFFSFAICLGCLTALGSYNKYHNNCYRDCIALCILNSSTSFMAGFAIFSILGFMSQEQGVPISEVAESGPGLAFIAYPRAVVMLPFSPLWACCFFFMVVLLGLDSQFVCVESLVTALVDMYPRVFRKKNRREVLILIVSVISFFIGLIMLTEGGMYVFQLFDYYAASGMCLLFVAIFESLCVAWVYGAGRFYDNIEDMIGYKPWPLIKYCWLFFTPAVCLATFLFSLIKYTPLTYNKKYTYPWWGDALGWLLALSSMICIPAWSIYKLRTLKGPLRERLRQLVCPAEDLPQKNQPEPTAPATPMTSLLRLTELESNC
The test is described as follows: Inhibition of [3H]GABA uptake at mouse GAT3 expressed in HEK293 cells after 3 mins by scintillation counting analysis. It counts as cell-based. In a few lines:
as §1

Test [1] deals with Sodium- and chloride-dependent GABA transporter 1 (Mus musculus, UniProt P31648). The test is described as follows: Inhibition of [3H]GABA uptake at mouse GAT1 expressed in HEK293 cells after 3 mins by scintillation counting analysis. Type of test: cell-based. In a few lines:
as §1

Test [2] deals with Mus musculus. The test is described as follows: Anticonvulsant activity in ip dosed audiogenic seizure susceptible Frings mouse model after 15 mins. It counts as functional.
In test [3] the test system is Mus musculus. The test is described as follows: Anticonvulsant activity in ip dosed audiogenic seizure susceptible Frings mouse model after 60 mins. Type of test: functional. The settings on record: 1 h.
In test [4] the target is GABA transporter (Mus musculus). The test is described as follows: Inhibition of [3H]GABA uptake in mouse neurons after 3 mins by scintillation counting analysis.
The target is the same in test [5]. The test is described as follows: Inhibition of [3H]GABA uptake in mouse astrocytes after 3 mins by scintillation counting analysis.

The results in this text go back to ChEMBL document CHEMBL2321777, “Selective mGAT2 (BGT-1) GABA uptake inhibitors: design, synthesis, and pharmacological characterization” (J Med Chem, 2013).

Take `Cc1ccsc1C(=CCCN(C)[C@@H]1CCCC[C@@H]1C(=O)O)c1sccc1C` (relative stereo): the IC50 on GABA transporter 4 (read-out: IC50) was over 300 µM; at GABA transporter 2, 50 µM; at GABA transporter 3 (read-out: IC50), 281 µM; at GABA transporter 3 (read-out: pIC50 (converted)), 3550 µM; in test [1], over 300 µM.
Turning to `Cc1ccsc1C(=CCCN(C)[C@H]1CCCC[C@@H]1C(=O)O)c1sccc1C` (relative stereo), the IC50 is over 300 µM at GABA transporter 4 (read-out: IC50), 36 µM against GABA transporter 2, over 300 µM at GABA transporter 3 (read-out: IC50) and 273 µM in test [1].
By ED50 is commonly meant the dose at which the effect has come halfway, by size or by number of responders. Lower therefore signals an effect at a small dose. Take `Cc1ccsc1C(=CCCN(C)C1CCCC=C1C(=O)O)c1sccc1C` (centres undefined): the IC50 on GABA transporter 4 (read-out: IC50) was 286 µM; on GABA transporter 4 (read-out: pIC50 (converted)) it was 3470 µM; on GABA transporter 2, 45 µM; on GABA transporter 3 (read-out: IC50), over 300 µM; in test [1] it was 307 µM. This molecule also showed an ED50 in the test with Mus musculus [2] of 20.4 mg/kg.
On to `Cc1ccsc1C(=CCCN1CCC[C@@H](C(=O)O)C1)c1sccc1C` [TIAGABINE], for which the IC50 is 800 µM at GABA transporter 4 (read-out: IC50), over 300 µM at GABA transporter 3 (read-out: IC50) and 0.8 µM in test [1]. The molecule further had an ED50 in the test with Mus musculus [3] of 1.1 mg/kg.
For the molecule `CN[C@@H]1CCCC[C@H]1C(=O)O` (relative stereo), the IC50 in test [4] is over 300 µM; in test [5], over 300 µM; at GABA transporter 4 (read-out: IC50) it was over 3000 µM; on GABA transporter 2, over 3000 µM; at GABA transporter 3 (read-out: IC50), over 3000 µM; in test [1] it was over 3000 µM.
For `Cc1ccsc1C(=CCCN(C)C1CCC=C1C(=O)O)c1sccc1C` (centres undefined), the IC50 is over 300 µM at GABA transporter 4 (read-out: IC50), 50 µM against GABA transporter 2, over 300 µM on GABA transporter 3 (read-out: IC50) and 17 µM in test [1].
For `Cc1ccsc1C(=CCCN(C)C1C2C=CC(C2)C1C(=O)O)c1sccc1C` (centres undefined), the IC50 was over 300 µM on GABA transporter 4 (read-out: IC50), 144 µM at GABA transporter 2, over 300 µM at GABA transporter 3 (read-out: IC50) and 40 µM in test [1].
As to `CNC1CCCc2onc(O)c21` (centres undefined), the IC50 is 405 µM in test [4]; 48 µM in test [5]; over 3000 µM on GABA transporter 4 (read-out: IC50); over 3000 µM against GABA transporter 2; over 3000 µM on GABA transporter 3 (read-out: IC50); 450 µM in test [1].
Regarding `CN[C@H]1CCCC[C@H]1C(=O)O` (relative stereo), the IC50 in test [4] was over 300 µM; in test [5], over 300 µM; at GABA transporter 4 (read-out: IC50) it was over 3000 µM; against GABA transporter 2, over 3000 µM; on GABA transporter 3 (read-out: IC50) it was over 3000 µM; in test [1], over 3000 µM.
In the case of `CNC1CCCC=C1C(=O)O` (centres undefined), the IC50 on GABA transporter 4 (read-out: IC50) is over 1000 µM; at GABA transporter 3 (read-out: IC50), over 1000 µM; in test [1], 423 µM.
Consider `Cc1ccsc1C(=CCCN(C)C1CCCc2o[nH]c(=O)c21)c1sccc1C` (centres undefined), for which the IC50 is over 300 µM on GABA transporter 4 (read-out: IC50), over 300 µM on GABA transporter 3 (read-out: IC50) and 7 µM in test [1].
For `CNC1C2C=CC(C2)C1C(=O)O` (centres undefined), the IC50 (at GABA transporter 4 (read-out: IC50); on GABA transporter 3 (read-out: IC50); in test [1]) was over 500 µM in each case.
